Data from paper PMC10405366 (Molecular pharmaceutics, 2023).

Columns and labels:
[1] = tested on: OVCAR8-RFP cells xenografted IP; assay: OVCAR8-RFP IP xenograft; assay type: in vivo, mouse; details: for tumor burden: compared to DMSO
OVCAR8 [2] = assay: 2D foci assay; assay type: cell-based, human; details: OVCAR8, 50 nM for 8 h, two weeks colony formation, relative to vehicle
Method in brief: (§1)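 Cells were seeded at 200 per 60 mm dish and left to attach overnight. They were then exposed for 8 h to test compound (50 nM), DMSO vehicle or paclitaxel (10 nM). Medium was replaced and cells grew drug-free for about two weeks (15 days). Colonies were fixed in 4% paraformaldehyde, stained with 0.05% crystal violet, imaged and counted. There were three biological replicates, compared with vehicle by Dunnett's test.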

MDA-MB-435 = assay: Cell viability assay; assay type: cell-based, human; details: MDA-MB-435, 72 h, average
Method in brief: (§2)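 RPMI1640 (OVCAR3, OVCAR4, MDA-MB-435) or DMEM (OVCAR8, MDA-MB-231) was used, with 10% FBS and penicillin/streptomycin. Cells were STR-validated and kept below 20 passages. Cells were plated at 5000 per well overnight, then given test compound at final 0.95–250 nM (nine levels, 0.5% DMSO) for 72 h at 37 °C. Viability was read by CellTiter-Blue absorbance, and IC50 was taken relative to DMSO. Paclitaxel (0.39–100 nM) was the control, with three biological replicates.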

OVCAR8 [3] = assay: Cell viability assay; assay type: cell-based, human
Method in brief: as §2

murine lymphoma L5178Y = details: mouse lymphoma cells (L5178Y); cited from earlier work
OVCAR4 [4] = assay: Cell viability assay; assay type: cell-based, human
Method in brief: as §2

OVCAR4 [5] = assay: 2D foci assay; assay type: cell-based, human; details: OVCAR4, 50 nM for 8 h, two weeks colony formation, relative to vehicle
Method in brief: as §1

[6] = tested on: A2780 human ovarian cancer cell lines; details: cited from earlier work
MDA-MB-231 = assay: Cell viability assay; assay type: cell-based, human; details: MDA-MB-231, 72 h, average
Method in brief: as §2

OVCAR8 spheroids = assay: Spheroid viability assay; assay type: cell-based, human; details: read-out: IC50, spheroid viability, 7 days
Method in brief: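 OVCAR8 cells (5000 in 80 μL medium per well) were formed into spheroids in ultra-low-attachment round-bottom wells. Spheroids were treated for 7 days with test compound, DMSO vehicle or paclitaxel control. Viability was measured with CellTiter-Glo after 30 min shaking for lysis, read as luminescence. Dose–response curves were normalized to vehicle to give IC50. Data are mean ± SEM from three biological replicates.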

OVCAR3 = assay: Cell viability assay; assay type: cell-based, human; details: OVCAR3, 72 h, average
Method in brief: as §2

SMILES	tumor burden ([1]; 0.5 mg/kg twice weekly)	foci formation (OVCAR8 [2])	liver and organ gross morphology ([1]; 0.25 mg/kg in DMSO twice weekly for four weeks)	tumor burden ([1]; 0.25 mg/kg twice weekly for four weeks)	IC50 (MDA-MB-435)	cytotoxic activity (OVCAR8 [3])	cytotoxic activity (murine lymphoma L5178Y)	cytotoxic activity (OVCAR4 [4])	foci formation (OVCAR4 [5])	growth of cells [6]	IC50 (MDA-MB-231)	IC50 (OVCAR8 spheroids)	IC50 (OVCAR3)
CC(=O)O[C@H]1C(=O)[C@@]2(C)[C@H]([C@H](OC(=O)c3ccccc3)[C@]3(O)C[C@H](OC(=O)[C@H](O)[C@@H](NC(=O)c4ccccc4)c4ccccc4)C(C)=C1C3(C)C)[C@]1(OC(C)=O)CO[C@@H]1C[C@@H]2O [taxol, paclitaxel, reference compound]	reduced	–	–	–	–	–	–	–	–	–	–	–	–
CC(O)[C@@]12SS[C@]3(C(=O)N1C)[C@@H](O)C1([C@@]45c6ccccc6N[C@@H]4N4C(=O)[C@]6(C(C)O)SS[C@]4(C(=O)N6C)[C@H]5O)c4ccccc4N[C@@H]1N3C2=O (stereo partly shown) [verticillin D]	–	completely abrogated foci formation	gross morphological liver damage and fused organs	reduced	35.3 nM	nanomolar cytotoxic activity	moderate cytotoxic activity	nanomolar cytotoxic activity	completely abrogated foci formation	inhibit the growth	12.2 nM	1170 nM	34.2 nM
